{"data": "Experimental data collected from several papers", "target": "Serine/threonine-protein kinase 24 (STK24, Homo sapiens, UniProt Q9Y6E0)", "note": "Each line is one published result; the experiments were not run side by side."}
{"Structure (SMILES)": "CN1CC(Oc2cnc(C#N)cc2-c2ccn3nc(NC(=O)C4CC4)cc3c2)C1", "test": "enzyme activity, inhibitor", "conditions": "1 µM", "quantity": "inhibition", "value": "6%"}
{"Structure (SMILES)": "Nc1ncnc2occ(-c3ccc(NC(=O)Nc4cc(C(F)(F)F)ccc4F)cc3)c12", "test": "cell-free assay, inhibitor", "conditions": "20 µM", "quantity": "remaining signal", "value": "4%"}
{"Structure (SMILES)": "CCN1CCN(Cc2ccc(NC(=O)c3ccc(C)c(Oc4ccnc5[nH]ccc45)c3)cc2C(F)(F)F)CC1", "test": "target engagement in cells, inhibitor, chemoproteomics", "system": "A-375", "conditions": "50 nM", "quantity": "inhibition", "value": "-10.7%"}
{"Structure (SMILES)": "COc1cc(Nc2cnc(C#N)c(O[C@H](C)CN(C)C)n2)ncc1-c1cnn(C)c1", "test": "enzyme activity, inhibitor, radiometric", "conditions": "1 µM", "quantity": "remaining activity", "value": "89%"}
{"Structure (SMILES)": "Cc1sc(C(=O)NC2COC2)cc1-n1cc(NC(=O)Nc2c(F)cccc2Cl)cn1", "test": "enzyme activity, inhibitor", "conditions": "10 µM", "quantity": "remaining activity", "value": "67.3%"}
{"Structure (SMILES)": "Cn1cncc1C1=CN(c2ncnc3[nH]cnc23)CCS1", "test": "enzyme activity, inhibitor, radiometric", "conditions": "50 nM", "quantity": "inhibition", "value": "13.2%"}
{"Structure (SMILES)": "CN(C)c1ncnc(-c2ccc3nc(Nc4cc(CN5CCN(C(=O)CC(F)(F)F)CC5)ccn4)[nH]c3c2)c1Cl", "test": "cell-free assay, competition with immobilised ligand", "conditions": "1 µM", "quantity": "remaining binding", "value": "90%"}
{"Structure (SMILES)": "Cn1c2c(Cl)c(Cl)ccc2c2cc[nH]c(=O)c21", "test": "thermal stability, DSF", "conditions": "10 µM", "quantity": "ΔTm", "value": "1.3 °C"}
{"Structure (SMILES)": "COc1cc2ncnc(Nc3ccc(F)c(Cl)c3)c2cc1OCCCN1CCOCC1", "test": "cell-free assay", "conditions": "0.5 µM", "quantity": "remaining signal", "value": "102%"}
{"Structure (SMILES)": "COc1cc2ncnc(Nc3ccc(Oc4ccccc4)c(C)c3C)c2cc1OC", "test": "enzyme activity, inhibitor", "conditions": "1 µM", "quantity": "inhibition", "value": "10%"}
{"Structure (SMILES)": "CCCCNc1ncc2c(-c3ccc(F)cc3)nn(C[C@H]3CC[C@H](N)CC3)c2n1", "test": "target engagement in cells, inhibitor, chemoproteomics", "conditions": "20 mM", "quantity": "inhibition", "value": "8.3%"}
{"Structure (SMILES)": "Cn1c2c(c3ccc(Cl)c(Cl)c31)C(C#N)C(C)(C)NC2=O (stereo not drawn)", "test": "thermal stability, DSF", "conditions": "10 µM", "quantity": "ΔTm", "value": "0.6 °C"}
{"Structure (SMILES)": "CCN1CCN(Cc2ccc(NC(=O)c3ccc(C)c(/C=C/c4cnc5[nH]ccc5c4OC)c3)cc2C(F)(F)F)CC1", "test": "target engagement in cells, inhibitor, chemoproteomics", "system": "A-375", "conditions": "0.5 µM", "quantity": "inhibition", "value": "-36.9%"}
{"Structure (SMILES)": "O=C(O)c1cc(-c2ccc(C3CCNCC3)cc2)c2ccc(-c3ccc(C(F)(F)F)cc3)cc2c1", "test": "cell-free assay, competition with immobilised ligand", "conditions": "1 µM", "quantity": "remaining binding", "value": "100%"}
{"Structure (SMILES)": "O=C1NC(=O)c2cc(Nc3ccc(F)cc3)c(Nc3ccc(F)cc3)cc21", "test": "cell-free assay", "conditions": "0.5 µM", "quantity": "remaining signal", "value": "93.7%"}
{"Structure (SMILES)": "CCOCCn1cc(C(=O)Nc2ccc(-n3nc(-c4cccnc4)cc3C(F)(F)F)cn2)ccc1=O", "test": "cell-free assay, competition with immobilised ligand", "conditions": "1 µM", "quantity": "remaining binding", "value": "100%"}
{"Structure (SMILES)": "Cc1ccc(Nc2nccc(N(C)c3ccc4c(C)n(C)nc4c3)n2)cc1S(N)(=O)=O", "test": "enzyme activity, inhibitor", "conditions": "10 µM", "quantity": "inhibition", "value": "-24%"}
{"Structure (SMILES)": "COc1ccc2c(c1)O[C@H](c1ccc(OC)c(OC)c1)C[C@@H]2NC(=O)C1(c2ccc3c(c2)OC(F)(F)O3)CC1", "test": "cell-free assay, competition with immobilised ligand", "conditions": "1 µM", "quantity": "remaining binding", "value": "92%"}
{"Structure (SMILES)": "CNC(=O)c1cc(Oc2ccc(NC(=O)Nc3ccc(Cl)c(C(F)(F)F)c3)cc2)ccn1", "test": "enzyme activity, inhibitor", "conditions": "10 µM", "quantity": "inhibition", "value": "-46%"}
{"Structure (SMILES)": "O=C(O)[C@@H]1[C@@H](Cn2nnc3ccccc3c2=O)CC[C@H]1C(=O)c1ccc(OCCC2CCOCC2)cc1", "test": "cell-free assay, competition with immobilised ligand", "conditions": "1 µM", "quantity": "remaining binding", "value": "99%"}
{"Structure (SMILES)": "Cc1cc(NC(=O)c2cccc3cc(-c4cccc5[nH]nc(N)c45)ccc23)ccc1F", "test": "enzyme activity, inhibitor", "conditions": "0.1 µM", "quantity": "activity vs control", "value": "116%"}
{"Structure (SMILES)": "Cc1ccc(C(=O)Nc2ccc(CN3CCN(C)CC3)c(C(F)(F)F)c2)cc1C#Cc1cnc2cccnn12", "test": "enzyme activity, inhibitor", "conditions": "23.5 nM", "quantity": "remaining activity", "value": "88%"}
{"Structure (SMILES)": "Nc1c(C(=O)NCc2ccc(C(=O)NCCCC3CCCCC3)cc2)cnn1-c1ccccc1", "test": "cell-free assay, competition with immobilised ligand", "conditions": "0.1 µM", "quantity": "remaining binding", "value": "91%"}
{"Structure (SMILES)": "Cn1c2c(c3ccc(Cl)c(Cl)c31)C(C#N)C1(CCNCC1)NC2=O (racemic)", "test": "thermal stability, DSF", "conditions": "10 µM", "quantity": "ΔTm", "value": "-0.7 °C"}
{"Structure (SMILES)": "CC(C)(C)c1nc(-c2cccc(NS(=O)(=O)c3c(F)cccc3F)c2F)c(-c2ccnc(N)n2)s1", "test": "enzyme activity, inhibitor, radiometric", "conditions": "1 µM", "quantity": "remaining activity", "value": "14%"}
{"Structure (SMILES)": "CC/C(=N\\NC(=O)NCc1cccc(O)c1)c1ccc(O)c(C)c1O", "test": "enzyme activity, inhibitor", "conditions": "0.1 µM", "quantity": "inhibition", "value": "4.3%"}
{"Structure (SMILES)": "Cn1c2c(c3ccc(Cl)c(Cl)c31)C(C#N)C1(CCCC1)NC2=O (stereo not drawn)", "test": "thermal stability, DSF", "conditions": "10 µM", "quantity": "ΔTm", "value": "0.8 °C"}
{"Structure (SMILES)": "O=C1CCc2cc(Nc3cc(OC4CCOCC4)c([N+](=O)[O-])cc3Cl)ccc2N1", "test": "cell-free assay, competition with immobilised ligand", "conditions": "1 µM", "quantity": "remaining binding", "value": "97%"}
{"Structure (SMILES)": "c1ccc(CNc2nc(N3CCOc4ccccc43)nc3c2CCCC3)cc1", "test": "target engagement in cells, inhibitor, chemoproteomics", "conditions": "20 mM", "quantity": "inhibition", "value": "-7%"}
{"Structure (SMILES)": "O=C1Nc2ccc(Cl)cc2C1=Cc1cc(Cl)c(O)c(Cl)c1", "test": "cell-free assay", "conditions": "0.5 µM", "quantity": "remaining signal", "value": "104%"}
{"Structure (SMILES)": "C[C@@H]1CN(c2cc(-c3nn(C)c4ccc(OC5(C)CC5)cc34)ncn2)C[C@H](C)O1", "test": "cell-free assay, competition with immobilised ligand", "conditions": "1 µM", "quantity": "remaining binding", "value": "79%"}
{"Structure (SMILES)": "Oc1ccc(-c2nc(-c3ccncc3)c(-c3ccc(F)cc3)[nH]2)cc1", "test": "cell-free assay", "conditions": "0.5 µM", "quantity": "remaining signal", "value": "95.2%"}
{"Structure (SMILES)": "CN(c1nccc(-c2cnn3ncccc23)n1)C1CC1", "test": "cell-free assay", "conditions": "1 µM", "quantity": "remaining signal", "value": "100%"}
